Many of the other results were omitted from the sample, so hits are more common in it than they were.
HCT116 bCat-KO: primary screen for growth suppressors in beta-catenin knockout HCT116 cells (colon tumor, human); HCT116 beta-catenin knockout viability, CellTiter-Glo, 60 h; stronger effect = lower value; viability, % at 10 µM; 140,000 compounds, 1.5% hits; AID 818, 2007;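 active = viability at or under a set limit, the compound median less 4 SD, cut at about 6% in these data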;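 note: 0% = Hyamine 1622 control at 20 µM and 100% = untreated cell control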
PTEN del growth: growth suppression of PTEN-null HCT116, primary screen, cell-based, CellTiter-Glo. HCT116 PTEN-null viability, 60 h; stronger effect = lower value. viability, % at 10 µM. 140,000 compounds, 1.2% hits. AID 827, 2007;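 active = viability at or below a set limit, 4 SD under the median of all tested compounds, cut at about 3.7% in these data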;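 note: PTEN knockout HCT116 line with beta catenin targeted HCT116 as companion control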
Fibroblast inh: antiproliferative effect on LL 47 fibroblasts – human, LL 47 cells, CellTiter-Glo luminescence, primary screen; LL 47 human lung fibroblast viability, ATP luminescence; stronger effect = lower value; viability, % at 10 µM; 85,000 compounds, 1.1% hits;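 active = viability at or below 50% in the single dose screen; inactive = viability above 50%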;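 note: compound exposure lasted 72 h before the ATP readout; 100% = median luminescence of untreated cell-only wells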
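test system = LL 47 human lung fibroblasts | amount = 1,150 fibroblasts seeded per well | medium = 15% FBS in IMEM | times = overnight cell rest, 72 h compound treatment at 37 °C | measured by = CellTiter-Glo luminescence measuring cellular ATP | read-out = viability percentage against median untreated-cell control | benchmarks = cell-only wells, no compound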
H69AR inhibit: proliferation blockers of H69AR lung cancer cells, primary screen, cell-based, human, 86K library | viability, % at 10 µM | AID 598, 2007 | H69AR lung tumor viability, ATP luminescence, 72 h; stronger effect = lower value | 85,000 compounds, 6% hits;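 active = viability at or below 40%; inactive = viability above 40%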;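 note: multidrug resistant small cell line overexpressing MRP-1 efflux transporter; 100% = mean luminescence of untreated control wells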
HUVEC prolif 384: inhibitors of HUVEC proliferation, primary screen, cell-based, 384-well; viability, % at 10 µM (by protocol); CellTiter-Glo luminescence, 72 h; stronger effect = lower value; 86,000 compounds, 1.1% hits;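 active = viability at or below 30%; inactive = viability above 30%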;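 note: 100% = median luminescence of DMSO-only cell control wells on each plate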
* hit, by the source's call; · = not tested or not shown.

SMILES	HCT116 bCat-KO	PTEN del growth	Fibroblast inh	H69AR inhibit	HUVEC prolif 384
CCN1/C(=C/c2ccc3ccccc3[n+]2CC)C=Cc2ccccc21	1.8*	1.5*	17.9*	2.2*	44.6
CCc1ccc2[nH]c(=O)c(CN(CCCN3CCOCC3)C(=O)Nc3ccc(Cl)cc3)cc2c1	20.9	21.2	76.9	26.6*	27.9*
CNc1ccc(/C=C2\COc3ccccc3C2=O)cc1[N+](=O)[O-]	88.9	75.5	95.9	15.6*	74.2
Cc1cccc(-n2ncc3c(N4CCC5(CC4)OCCO5)ncnc32)c1	·	·	88.3	33.5*	114.8
Cc1ccc2c(Cl)cc(Cl)c(OCC(=O)NC(=O)NCc3ccco3)c2n1	85.7	86.8	92.9	30.1*	83.0
COCCCn1c2nc3ccccc3nc2c2c(=O)n(Cc3ccccc3Cl)cnc21	·	·	69.2	3.2*	27.1*
COC(=O)c1ccc(NC(=O)C2CC(=O)N(c3ccc(C)cc3)C2)cc1 (centres undefined)	98.9	104.4	99.9	84.0	100.1
CC(=O)c1cnc(N(C)C)s1	92.4	91.3	100.5	94.0	98.0
Cc1ccc(Sc2ccc([N+](=O)[O-])cc2[N+](=O)[O-])nc1	56.2	63.7	·	·	·
O=C(Nc1ccn(Cc2ccccc2F)n1)c1ccc(COc2ccccc2Cl)cc1	5.9*	17.0	·	·	·
CCCCC1CCC(/C(N)=N/O)CC1 (centres undefined)	81.0	90.8	·	26.7*	85.2
CC(C)c1ccc(N2C(=O)CC(Sc3ncn[nH]3)C2=O)cc1 (centres undefined)	99.8	89.7	104.0	83.3	99.2
COc1cc(NC(=S)NCc2ccc(S(N)(=O)=O)cc2)c(OC)cc1Cl	85.0	76.1	·	·	·
CC(C)Sc1nnc(CNC(=O)C23CC4CC(CC(C4)C2)C3)n1C1CCCCC1	97.7	99.8	·	·	·
CC(C)(C)C1=CC(=O)C(N2CCOCC2)=CC1=O	2.0*	2.0*	·	·	·
Cc1ccccc1NS(=O)(=O)c1ccc(N2CCCC2=O)cc1	18.4	27.5	49.0*	25.8*	63.4
Cn1c(=O)c(Nc2ccc(O)cc2)c2c3c(cccc31)C(=O)c1ccccc1-2	75.0	82.1	·	·	·
Cc1cc(OCCCCCNCCO)cc(C)c1Cl	14.0	3.6*	75.3	37.3*	73.4
CCC(C)NC(=O)COC(=O)c1oc2ccccc2c1CSc1ccc(Cl)cc1 (centres undefined)	94.6	97.2	·	·	·
COCCCNC(=O)c1c(N)n(-c2ccc3c(c2)OCO3)c2nc3ccccc3nc12	72.2	37.0	74.7	27.6*	69.6
CC1CCCC(C)N1C(=O)Cn1cc(/C=C2/C(=O)Nc3ccccc32)c2ccccc21 (centres undefined)	57.8	51.2	82.2	23.3*	75.9
C=CCn1c(SCC(=O)Nc2ccc(C(=O)OC(C)C)cc2)nnc1-c1cccs1	96.4	74.2	30.1*	24.9*	39.3
CCc1nnc(NC(=O)CSc2nc3cccnc3n2C2CCCCC2)s1	75.2	76.9	83.0	81.7	72.5
CCC(=O)/C=C1/Sc2ccc(OC)cc2N1CC	67.0	77.7	94.5	74.8	86.7
Cc1ccc(C(=O)N/C(=C\c2ccc(C(C)C)cc2)C(=O)NCCCN2CCOCC2)cc1	86.0	91.5	·	·	·
SMILES	HCT116 bCat-KO	PTEN del growth	Fibroblast inh	H69AR inhibit	HUVEC prolif 384
N#CC1=C(N)NC(SCc2ccccc2)=C(C#N)C12CCCCC2	15.8	37.0	60.0	10.7*	26.4*
CCCCN(CC)S(=O)(=O)c1ccc(C(=O)N=c2sc3cc(NC(C)=O)ccc3n2C)cc1	0.6*	0.7*	·	·	·
CCOc1ccc(S(=O)(=O)Nc2cc(OC)ccc2OC)cc1	14.1	8.6	100.1	22.9*	49.7
COc1cc(CCC(=O)Nc2ccc(C)c(S(=O)(=O)N(C)C)c2)cc(OC)c1OC	69.6	62.3	·	·	·
CCOC(=O)NCc1ccc(S(=O)(=O)Nc2c(C)cccc2C)cc1	87.8	91.5	93.9	100.2	95.8
COc1cccc(OCC(=O)Nc2c(C(=O)Nc3ccc(OC)cc3OC)oc3ccccc23)c1	·	·	76.8	20.6*	31.9
COc1cc(C(=O)NCCCNc2ccc([N+](=O)[O-])cc2)cc(OC)c1OC	89.5	80.7	·	·	·
COc1ccc(-n2ncc3c(NCc4ccco4)ncnc32)cc1	96.8	94.0	102.8	61.9	88.3
Cc1ccc2c(c1)NC(=O)C(CC(=O)NCCCN1CCCCC1)O2 (centres undefined)	96.9	99.2	100.9	88.8	90.6
Cc1oc(-c2ccc(Cl)cc2)nc1CN1CCC(C(=O)NCc2cccs2)CC1	68.3	66.5	105.4	94.1	56.5
Cc1cc(NC(=O)CSc2nc3ccccc3c(=O)n2-c2ccccc2)no1	98.6	91.2	·	·	·
Cc1cccc(NC(=S)NCC(c2cccnc2)N(C)C)c1 (centres undefined)	88.0	99.1	·	·	·
O=C(NC(=S)Nc1ccc2c(c1)OCO2)c1ccc(Cl)cc1	0.2*	64.0	·	·	·
O=C(CC1(O)C(=O)N(C/C=C/c2ccccc2)c2ccccc21)c1ccccn1 (centres undefined)	12.5	10.0	56.9	24.5*	34.1
Cc1nn(-c2nnc(NC3CCCCC3)nn2)c(C)c1Br	79.5	83.7	·	·	·
Cc1cc(NC(=O)CSc2nc3ccccc3c(=O)n2Cc2ccc(F)cc2)no1	101.7	98.7	73.9	39.6*	71.6
CC(=O)Nc1ccc(N=Nc2ccc(O)cc2)cc1	88.6	85.2	·	·	·
COc1ccc(/C=C/C(=O)Nc2ccccc2C(F)(F)F)cc1	102.2	96.4	·	·	·
O=c1cc(-c2ccccc2)[nH]n1-c1nc2ccccc2[nH]1	4.5*	7.8	27.5*	·	54.2
COc1ccc2occ(C(C)=O)c2c1	94.7	100.1	95.8	85.0	90.4
Cc1ccccc1-n1nc2c(c1NC(=O)c1cc3ccccc3oc1=O)CS(=O)C2 (centres undefined)	96.1	92.9	100.8	90.3	92.2
COc1ccc(/C=N/NC(=O)COc2cc(C)cc(C)c2)cc1COC(C)=O	99.2	94.8	·	·	·
COc1cc(N=c2ssnc2Cl)cc(OC)c1	85.0	95.9	70.2	0.0*	89.6
